# Assay: Toxicity liver stage against HepG2, at 10uM
# Type: cell-based
# Set-up: test concentration 10 uM, cell line HepG2-A16-CD81EGFP
# Conditions: human, HepG2-A16-CD81EGFP cells; read-out: INHIBITION
# Procedure, shortened: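 Uninfected HepG2-A16-CD81EGFP cells, 3 × 10^3 per well, 1536-well, plated on prespotted compound at 10 μM final, parasite-free screening media added to match infected plates; puromycin 10 μM positive, DMSO 0.5% negative; run in parallel with 48 h PbLuc assay at 37 °C, 5% CO2; viability by CellTiter-Glo luminescence, normalized to controls.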
row,SMILES,cytotoxicity at 10 µM
1,COc1ccc(OC)c(Sc2ncccc2C(=O)NCCSC)c1,20.7%
2,CC(C)c1cc(C(=O)O)nc2[nH]c(=O)[nH]c(=O)c12,-3.25%
3,COc1cc(OC)cc(-c2noc(CC(N)c3ccccc3)n2)c1 (stereo unspecified),4.47%
4,O=C(Cn1ncc2c(c1=O)CCCCC2)Nc1cccc2[nH]ccc12,0.417%
5,COC(=O)c1ccc(C(=O)NCC2(O)CCOCC2)cc1,-5.08%
6,COCc1cnc2n1CCN(S(=O)(=O)c1c(C)nn(C)c1C)C2C (stereo unspecified),15.4%
7,Cc1ncnc2c1CCN(C(=O)Cc1cccc(F)c1)CC2,-5.95%
8,CN(C)C(=O)c1nc2c(s1)CCCN2Cc1ccccc1,7.58%
9,CC(C)NC(=O)c1nc2c(s1)CCCN2Cc1ccccc1,18.3%
10,CCOC(=O)C1CN(C(=O)C2CCOCC2)Cc2ncn(CC)c21 (stereo unspecified),5.65%
11,C[C@H]1C[C@@H]2CCN(CC3CCOCC3)C[C@H]2O1,10.3%
12,CCOCC1CN(Cc2ccsc2)Cc2cnn(C)c21 (stereo unspecified),7.72%
13,COc1ncccc1CN1C[C@H](C(=O)N2CCCO2)[C@@H]2CCO[C@@H]2C1,11.2%
14,O=C(O)c1ccc2[nH]cc(CN3CCCC3)c2c1,-2.66%
15,O=C1COc2ccc(S(=O)(=O)NCC3CCCO3)c3c2N1CCC3 (stereo unspecified),-4.2%
16,CCS(=O)(=O)N1Cc2nccn2CC(COc2cccnc2)C1 (stereo unspecified),-2.34%
17,CN1CCCC(c2ccnc(C(=O)NCC3CC3)c2)C1 (stereo unspecified),3.89%
18,CC(=O)N1CCCN(c2cc(C3CN(C)CCO3)nc(C)n2)CC1 (stereo unspecified),7.47%
19,CNc1nc2ncc(Cl)cc2cc1C#N,5.05%
20,Cc1cc(C)c2ncc(C#N)c(N3CCS(=O)(=O)CC3)c2c1,-8.17%
21,Cc1cc(C)c(CNC(=O)C(C)Oc2cccc(C#N)c2)c(=O)[nH]1 (stereo unspecified),7.42%
22,Cc1nc(C)n(CC2CCCCN2CCCC#N)n1 (stereo unspecified),6.73%
23,Cc1cc(C)n(CC2CCCCN2CCCS(=O)(=O)N(C)C)n1 (stereo unspecified),2.32%

row,SMILES,cytotoxicity at 10 µM
1,O=C(NCCCF)N1CCC(n2ccc(C(F)(F)F)n2)CC1,-5.29%
2,O=C(Nc1nccs1)NC1CCOc2ccccc21 (stereo unspecified),6.78%
3,CS(=O)(=O)c1ccc(OCCNCc2c(F)cccc2F)cc1,-7.12%
4,CC(=O)c1ccc(NC(=O)C(NC(=O)Nc2ccccc2)C(C)C)cc1 (stereo unspecified),-0.719%
5,COc1cc(F)c(NC(=O)N(C)CCNC(=O)N(C)C)cc1F,17.6%
6,Cc1nc(CN(C)c2nc3c(cnn3C(C)(C)C)c(=O)[nH]2)cs1,-5.53%
7,Cc1n[nH]c(C)c1C1CCCN1C(=O)c1coc(Br)c1 (stereo unspecified),4.23%
8,CSCC(CCO)NC(=O)c1cccc(Cl)c1F (stereo unspecified),19%
9,Cc1noc2ncc(S(=O)(=O)N3CCCC(C)(C)CC3)cc12,8.88%
10,COc1ccc(Cl)cc1NC(=O)CNc1ccn(CC(N)=O)n1,13.6%
11,[O-][S+](CCN1CCc2[nH]nc(C(F)(F)F)c2C1)c1ccccc1 (stereo unspecified),-9.92%
12,Cn1c(C(=O)NS(C)(=O)=O)ccc1-c1ccccc1,-6.85%
13,c1ccc(CSc2nnc(C3CC3)s2)nc1,0.873%
14,Cc1cccc(C)c1NCc1noc(C2CC2)n1,-5.06%
15,Cc1nnc(CN(Cc2ccc(Cl)c(Cl)c2)C2CC2)o1,4.85%
16,CS(=O)(=O)Cc1nc(CN2CCCc3sccc3C2)cs1,7.28%
17,CN(Cc1ccc(Cl)c(F)c1)C(=O)c1ccncc1F,3.31%
18,COCCn1nc(C(=O)N(C)Cc2cnn(C)c2)ccc1=O,-2.44%
19,Cn1c(CN2CCN(CC3CC3)CC2)nnc1C1CCC1,-26.7%
20,CCS(=O)(=O)N1CCCn2nnc(Cn3cccc3)c2C1,9.77%
21,CC(c1cccc(-c2nccn2CCc2ccccn2)c1)N(C)C (stereo unspecified),7.62%
22,CCC[C@@H]1CN(Cc2ccc(N(C)C)nc2)C[C@H]1N(C)C,-15.1%
23,Cc1nn(C)c(C)c1CN(C)C(=O)C1COc2ccccc2C1 (stereo unspecified),-3.35%

row,SMILES,cytotoxicity at 10 µM
1,NC(=O)c1ccc(-n2ccnc2C2CC2)cc1N1CCCC1,-3.82%
2,CC(C1CCN(Cc2ccc(N(C)C)nc2)CC1)N1CCOCC1 (stereo unspecified),6.06%
3,Cc1ccc(C)c(OCCNC(=O)C2CCOC2)c1 (stereo unspecified),-2.73%
4,COc1ccc2cc(CN(C)CCc3cn[nH]c3)c(=O)[nH]c2c1,0.363%
5,CC(O)c1cccc(-n2c(CCC(=O)O)nc3ccccc32)c1 (stereo unspecified),2.16%
6,CCN(C)C[C@@H]1CN(S(=O)(=O)c2cccc(C#N)c2)C[C@@H]1CO,5.45%
7,c1cnc(N2CCC(c3nccn3CC3CC3)CC2)nc1,-7.28%
8,FC(F)(F)c1ccc(-c2noc3c2CN(CC2CCCO2)CC3)cc1 (stereo unspecified),1.99%
9,CCCC1(C(=O)O)CCCN(C(=O)c2cc(Cl)ccc2F)C1 (stereo unspecified),0.515%
10,Cc1cc(C)n(C2CCN(c3ncnc4c3CCC4)C2)n1 (stereo unspecified),23.6%
11,COc1cnc(CN2CC(=O)N(c3ccc(C)cc3)CC2C)cc1O (stereo unspecified),4.01%
12,CS(=O)(=O)CCN1CC(c2ccccc2)(c2ccccc2)CCC1=O,0.623%
13,N[C@H]1CN(C(=O)CCC(F)(F)F)C[C@@H]1c1ccccc1,6.95%
14,O=C(c1ncc[nH]1)N1CCC(n2cc(-c3cccc(Cl)c3)nn2)CC1,5.28%
15,CN1CCN(C2CCN(CCOc3ccc(Cl)cc3)CC2)C1=O,-5.36%
16,c1ccc(-c2nccc(CNC3CCc4ncnn4C3)n2)cc1 (stereo unspecified),0.787%
17,CC(C)c1nccn1C1CCCN(C(=O)CCNS(C)(=O)=O)C1 (stereo unspecified),-3.71%
18,CCC(O)CN1CCN(C(=O)c2cc(Cl)cc3cccnc23)CC1 (stereo unspecified),-13.7%
19,Cc1cc(C(=O)NCc2ccnc(N3CCN(C)CC3)c2)sc1C,-11.7%
20,Cc1cnn(CC2CCCCN2Cc2nc(C)c3ccccc3n2)c1 (stereo unspecified),-8.54%
21,O=c1[nH]c(CCN2CCCCC2Cn2cccn2)nc2ccccc12 (stereo unspecified),-16.4%
22,CC(C)c1nnc(CN2CCN(CC(O)c3ccccc3)CC2)o1 (stereo unspecified),-7.03%
23,CC(Cn1ccnc1)NC(=O)N(C)Cc1ccc2c(c1)OCCO2 (stereo unspecified),-29.5%

row,SMILES,cytotoxicity at 10 µM
1,COC(=O)C(c1cc(F)ccc1F)N(C)C(=O)c1ccccn1 (stereo unspecified),-2.72%
2,N#Cc1ccc(OCCCN2CCOC(Cn3cncn3)C2)cc1 (stereo unspecified),-0.0581%
3,Cc1cc(C)n(CC2CCCN2CC(=O)N(C)CCC#N)n1 (stereo unspecified),-14.8%
4,Cc1cc(C)c(CNC(=O)NCC(O)COc2ccccc2)c(=O)[nH]1 (stereo unspecified),-5.75%
5,CS(=O)(=O)NC1CCN(C(=O)NCCNc2ccccn2)CC1,-0.685%
6,CCc1nc(CN(C)CC(c2cccs2)N2CCOCC2)no1 (stereo unspecified),-2.36%
7,Cc1nn(C)c(N(C)C)c1CNCCCN(C)S(C)(=O)=O,-4.07%
8,O=C(Nc1ncn(CC(=O)N2CCCCCC2)n1)C1CCCO1 (stereo unspecified),-4.56%
9,Cc1cc(CNCc2c(C)nn(C)c2N2CCOCC2)no1,-8.11%
10,Cc1nc(C)n(CC2CCCN2Cc2nc(-c3cccs3)no2)n1 (stereo unspecified),-4.02%
11,Cc1cc(CN2CCN(CC(O)c3ccccc3)CC2)no1 (stereo unspecified),-14.4%
12,COc1ccc(CC(=O)NC2(C)CCS(=O)(=O)C2)cc1F (stereo unspecified),2.05%
13,Cc1cc(CN(C)C(=O)c2ccc(Cl)c(S(C)(=O)=O)c2)no1,-2.77%
14,O=C(C1CCN(c2snc3ccccc23)CC1)N1CCCCCC1,11.7%
15,CCn1cnnc1CNC(=O)c1ccc(Cl)cc1F,-0.457%
16,CC1CCN(S(=O)(=O)NCCCn2cncn2)CC1,-4.91%
17,c1csc(-c2nc(CN3CCOC(Cn4cccn4)C3)co2)c1 (stereo unspecified),-11.1%
18,O=C(CCC(=O)N1CCCC1c1cccs1)N1CCc2sccc2C1 (stereo unspecified),-8.45%
19,Cc1cnn(CC2CCCCN2Cc2nc(-c3ccoc3)no2)c1 (stereo unspecified),-7.2%
20,O=C(c1ccccc1OCC1CC1)N1CCCC(n2ccnc2)C1 (stereo unspecified),-1.8%
21,Cc1cn2c(n1)CCC(NC(=O)c1cnc(C)nc1C(C)C)C2 (stereo unspecified),-0.144%
22,COCCn1c(=O)n(C)c(=O)c2ccc(C3CCC(CN)CC3)nc21 (stereo unspecified),-0.2%
23,COCCN1C[C@@H](C)[C@@]2(COCCN(C(=O)c3ccccn3)C2)C1,9.58%

row,SMILES,cytotoxicity at 10 µM
1,CCN1CCC2(CC1)C(=O)N(c1ccc(C)nc1)CCN2CC(C)C,16.4%
2,Cn1nc(C2CCCN(Cc3cc(F)cc(F)c3)C2)c2nccnc21 (stereo unspecified),-16.3%
3,c1cnc(NCc2ncn3c2CN(Cc2cccnc2)CCC3)nc1,-8.81%
4,Cc1nc2c(c(NC(C)C)n1)CCN(C1CCOCC1)CC2,9.26%
5,CN(Cc1cccnc1)[C@@H]1CN(Cc2cnn(C)c2)[C@@H]2CCCO[C@H]12,-2.1%
6,Cc1cccc(CN2C(=O)CO[C@@H]3CN(Cc4nccn4C)C[C@H]32)c1,-16.7%
7,Cc1nc(CN2CCC3(CCCN(Cc4cccnc4)C3)C2=O)cs1 (stereo unspecified),20.8%
8,COCCN1CCO[C@@H]2CN(Cc3ccccn3)C[C@@H]2C1,-3.06%
9,c1coc(CN2C[C@@H]3OCCN(CCN4CCCC4)[C@@H]3C2)c1,-1.52%
10,CCOC(=O)C1CN(CC2CC2)Cc2ncn(CC)c21 (stereo unspecified),12.2%
11,COc1c(CNC2CCc3c(Cl)cccc32)c(C)nn1C (stereo unspecified),13.3%
12,Cc1nc(CN2CCO[C@@H]3CN(C(=O)NC(C)C)CC[C@@H]3C2)cs1,0.41%
13,c1cncc(C2COC3(CCN(Cc4nccs4)CC3)C2)c1 (stereo unspecified),1.7%
14,O=S(=O)(C1CC1)N1Cc2[nH]nc(COCC3CC3)c2C1,16.4%
15,Cc1cc(CN2C[C@H]3CCC[C@@]3(COCC3CCOCC3)C2)no1,0.073%
16,O=C(NC1CCC1)[C@H]1C[C@@H]2[C@@H](C1)OCCN2CC1CC1,-2.17%
17,Cc1cccc(-n2cc3[nH]c(=O)[nH]n3c2=O)c1,2.48%
18,COc1cccc(-n2cc3[nH]c(=O)n(Cc4cccc(F)c4)n3c2=O)c1,0.647%
19,Cc1nc(=O)c(CC(=O)N2C[C@H]3CC[C@@H](C2)N(CC2CCC2)C3)c(C)[nH]1,9.6%

# — ChEMBL document CHEMBL4513216, “Probing the Open Global Health Chemical Diversity Library for Multistage-Active Starting Points for Next-Generation Antimalarials” (ACS Infect Dis, 2020)
